High-throughput results (PubChem BioAssay)
In the library only some 1.2% were active in any assay of this set; here they are far more common.
FID counter: fluorescent intercalator displacement, NS3 helicase counter-screen; DNA fluorescent intercalator displacement, fluorescence; inhibition, % at 7.9 µM; 290,000 compounds, 0.17% hits; AID 1845; in the data active = inhibition above about 37%;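 also: higher means more ethidium bromide displaced from hairpin DNA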
Wee1 stabilizer: blocks degradation of human Wee1 kinase; P30291; HeLa Luc-Wee1K328M stability, luciferase luminescence; 100% = proteasome inhibitor MG132 effect; reporter increase, % at 5 µM; 220,000 compounds, 1.2% hits; AID 1321;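 active = activation above the mean of all tested compounds plus 3 SD, set per screening run, cut at about 8.8% in these data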;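 also: cells exposed to compound for 20 h before luminescence read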
RBBP9 inhibitor: human RBBP9 hydrolase inhibition | 220,000 compounds, 0.2% hits | AID 1515 | recombinant RBBP9, FP-Rh probe fluorescence polarization | O75884 | inhibition, % at 7.94 µM;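 active = inhibition above the campaign mean of all tested compounds plus 3 SD, cut at about 14% in these data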
Target sequence (O75884 whole entry, looked up): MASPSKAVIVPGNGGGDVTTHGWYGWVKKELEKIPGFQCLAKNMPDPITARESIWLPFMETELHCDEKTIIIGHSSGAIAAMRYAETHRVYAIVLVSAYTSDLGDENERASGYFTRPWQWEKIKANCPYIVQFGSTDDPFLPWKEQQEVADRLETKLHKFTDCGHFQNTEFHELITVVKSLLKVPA
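Test system: recombinant human RBBP9. Quantity: 2.5 µM RBBP9 dispensing solution, before mixing. Detection: FP readout at 525/598 nm. Reagent: Serine-hydrolase probe FP-Rh, 375 nM pre-mixing. Measure: % inhibition. Control set: DMSO-treated enzyme wells and wells lacking RBBP9. Buffer or medium: Tris-NaCl-Pluronic buffer, pH 8.0. Times: preincubation 30 min plus labeling 45 min at 25 °C.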
Rad51 HR inh: Rad51 (human) homologous recombination inhibition; Q06609; hRad51 DNA strand exchange, fluorescence dequenching; inhibition, % at 10 µM; 200,000 compounds, 0.085% hits; AID 1385;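 active = inhibition above 40% at the single screening dose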
Target sequence (Q06609 whole entry, looked up): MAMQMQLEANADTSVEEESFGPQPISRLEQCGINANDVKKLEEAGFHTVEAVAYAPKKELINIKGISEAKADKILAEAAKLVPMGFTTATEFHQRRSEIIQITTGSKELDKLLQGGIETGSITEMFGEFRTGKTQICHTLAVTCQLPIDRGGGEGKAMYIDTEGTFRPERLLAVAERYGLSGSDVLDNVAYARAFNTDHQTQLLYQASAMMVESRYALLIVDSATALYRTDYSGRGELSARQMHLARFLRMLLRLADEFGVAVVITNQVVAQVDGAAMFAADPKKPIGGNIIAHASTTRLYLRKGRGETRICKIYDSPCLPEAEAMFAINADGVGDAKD
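System: human Rad51 nucleoprotein filaments preassembled on unlabelled ssDNA. Reagent: labelled 47-mer dsDNA for strand exchange. Schedule: 30-min compound preincubation and 15-min exchange, both room temperature. Measured by: FRET fluorescence dequenching, excitation 485 nm, emission 520 nm. Read-out: Fluorescence-based percent inhibition, control- and blank-normalised. Benchmarks: plate controls and plate blanks.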
Wee1 stab conf: confirmation of human Wee1 degradation inhibitors. shares compounds with Wee1 stabilizer. HeLa Luc-Wee1K328M degradation, luminescence; vehicle 0%, proteasome-blocked wells 100%. activation, % at 5 µM. 1,100 compounds, 4% hits. AID 1410; in the data active = activation above about 8.9%
Large screens that a line does not name were inactive (follow-up assays come after a bar, where shown).

Cc1c(N2C(=O)c3ccc(F)cc3C2=O)c(=O)n(-c2ccccc2)n1C	Wee1 stabilizer 9.6
CC1CCCN(C(=O)C(C)Sc2nc(-c3ccccc3)cc(C(F)(F)F)n2)C1 (configuration not stated)	none
Cc1noc(C)c1Cn1nc(C(=O)O)c2ccccc2c1=O	Wee1 stabilizer 12 | Wee1 stab conf inactive
CCOC(=O)N1CCN(C(=S)NC(=O)c2cncc(Br)c2)CC1	none (no result: Rad51 HR inh)
CC(O)[C@H]1CNC(=O)C(=O)N1CCC12CC3CC(CC(C3)C1)C2 (some centres not stated)	none (no result: FID counter, Wee1 stabilizer, RBBP9 inhibitor)
Cc1cc(C(=O)O)ccc1-n1c(C)ccc1C	none (no result: Rad51 HR inh)
CCCCOc1ccc(-c2[nH]ncc2C=O)cc1	Wee1 stabilizer 15 | Wee1 stab conf inactive
NS(=O)(=O)c1c(Sc2ccccc2C(=O)O)ccc2ccccc12	none (no result: Wee1 stabilizer, RBBP9 inhibitor, Rad51 HR inh)
Cc1ccc(S(=O)(=O)n2ccc(-c3ccc(OCc4c(F)cccc4Cl)cc3)n2)cc1	Wee1 stabilizer 8.8
CCOC(=O)C(CCSC)Nc1nc(Cl)nc(Nc2ccc(Cl)cc2)n1 (configuration not stated)	none (no result: FID counter, Wee1 stabilizer, RBBP9 inhibitor)
CC(C)C(=O)N1CCN(c2ccccc2NC(=O)c2cc([N+](=O)[O-])ccc2N2CCOCC2)CC1	none (no result: Rad51 HR inh)
Cc1nnc(SCC(=O)NNC(=O)C(C)C)[nH]c1=O	none
Cc1ccc(N(CN2C(=O)C3C4CCC(C4)C3C2=O)C(=O)c2ccco2)cc1 (configuration not stated)	none
CCCn1c(=S)[nH]c2cc(Cl)ccc21	none
CN1CCN(C(=O)CN(c2ccccc2)S(=O)(=O)N(C)C)CC1	Wee1 stabilizer 10.9 (no result: Rad51 HR inh) | Wee1 stab conf inactive
CN1CCN(C(=O)CSc2nc(-c3ccco3)cc(C(F)(F)F)n2)CC1	none
Cc1ccc(S(=O)(=O)C2(C(=O)Nc3ccc(Br)cc3)CC2)cc1	Wee1 stabilizer 14 | Wee1 stab conf inactive
CNC(=S)NCc1ccc2[nH]c3c(c2c1)CCCC3	Wee1 stabilizer 11 | Wee1 stab conf inactive
CCCCOCCCNS(=O)(=O)c1ccccc1	none
C/C(=N\NC(=O)c1nnn(-c2nonc2N)c1CN1CCOCC1)c1ccc(CC(C)C)cc1	none (no result: Wee1 stabilizer, RBBP9 inhibitor, Rad51 HR inh)
COc1cccc(-c2nnc(-c3ccco3)o2)c1	Wee1 stabilizer 11 (no result: Rad51 HR inh) | Wee1 stab conf inactive
COc1ccc(CCNC(=O)c2cc(=O)[nH]c3ccccc23)cc1	none (no result: Wee1 stabilizer, RBBP9 inhibitor, Rad51 HR inh)
Cc1ccc(C2NC(=O)Cc3ccccc32)cc1 (configuration not stated)	Wee1 stabilizer 14 | Wee1 stab conf inactive
COc1ccc(-c2nc(-c3ccc4c(c3)OCO4)[nH]c2-c2ccc(OC)cc2)cc1	Wee1 stabilizer 13 | Wee1 stab conf inactive
CCC(=O)Nc1ccc(NC(=O)c2ccccc2)nc1	none
Cc1ccc([N+](=O)[O-])cc1S(=O)(=O)Nc1ccc(OCC(=O)N2CCOCC2)cc1	none (no result: Wee1 stabilizer, RBBP9 inhibitor, Rad51 HR inh)
Cc1cc(C)n(-c2cccc(Cl)c2C#N)n1	Wee1 stabilizer 13 (no result: Rad51 HR inh) | Wee1 stab conf inactive
Oc1ccc(/C=N/Nc2ccc(C(F)(F)F)cn2)cc1	none
O=C(CSc1nc(-c2ccco2)cc(C(F)(F)F)n1)N1CCSCC1	Wee1 stabilizer 12 | Wee1 stab conf inactive
CC(C)(C)c1ccc(C2(C)NC(=O)N(CC(=O)Nc3ccc4c(c3)OCO4)C2=O)cc1 (configuration not stated)	Wee1 stabilizer 14 | Wee1 stab conf inactive
Cc1cc(-c2ccccc2)c(C#N)c(SCC(N)=O)n1	Wee1 stabilizer 9.7
COc1ccc(C(O)Cn2c(=N)n(CCCN(C)C)c3ccccc32)cc1 (configuration not stated)	FID counter 38.0
CCOCCCN(C)C1CCN(C(=O)c2oc3ccccc3c2NC(=O)c2cccc([N+](=O)[O-])c2)CC1	none (no result: Wee1 stabilizer, RBBP9 inhibitor, Rad51 HR inh)
CCn1c(CSc2ncn[nH]2)nc2cc(C(=O)O)ccc21	none (no result: Rad51 HR inh)
COc1ccc(NS(=O)(=O)c2cc3c4c(c2)C(C)C(=O)N4CCC3)cc1 (configuration not stated)	none (no result: Wee1 stabilizer, RBBP9 inhibitor, Rad51 HR inh)
C=CCNc1nc(Nc2ccc([N+](=O)[O-])cc2)nc(OCC)n1	none
Cc1ccc(NC(=O)C2CC(=O)N(Cc3ccco3)C2)cc1 (configuration not stated)	none
CCCCN(C)C/C(O)=C(\C#N)c1nc(-c2ccccc2)cs1	none
O=C(CNCC1(N2CCOCC2)CCCCC1)Nc1ccc(Cl)cc1	Wee1 stabilizer 19 | Wee1 stab conf inactive
CC1CC(C)CN(c2nc(NCc3ccco3)nc(N)c2[N+](=O)[O-])C1 (configuration not stated)	Wee1 stabilizer 11
CCC(C)NCCOc1ccc(C)cc1[N+](=O)[O-] (configuration not stated)	Wee1 stabilizer 25 (no result: Rad51 HR inh) | Wee1 stab conf inactive
CCOC(=O)c1[nH]c2c(c1-c1ccccc1)C(=O)CC(c1ccc(OCC)cc1)C2 (configuration not stated)	none (no result: Rad51 HR inh)
CN(CCC1CCOCC1)C(=O)CC1C(=O)NCCN1Cc1ccccc1F (configuration not stated)	none (no result: Wee1 stabilizer, RBBP9 inhibitor, Rad51 HR inh)
CCCOc1ccc(C(=O)CCN2CCN(C(=O)OCC)CC2)cc1	Wee1 stabilizer 17 | Wee1 stab conf inactive
CCN(CC)CCSc1nc2ccccc2c(=S)n1-c1ccccc1	FID counter 45, Wee1 stabilizer 13 | Wee1 stab conf inactive
CCC1CCCCN1C(=S)NC1CCCCC1 (configuration not stated)	Wee1 stabilizer 14 | Wee1 stab conf inactive
CCOC(=O)CCN(Cc1ccccc1)S(=O)(=O)c1csc(C(N)=O)c1	none (no result: Wee1 stabilizer, RBBP9 inhibitor, Rad51 HR inh)
CCC(C)(C)NC(=O)C(c1ccncc1)N(C(=O)Cn1nnc2ccccc21)c1cc2c(cc1C(C)=O)OCO2 (configuration not stated)	Wee1 stabilizer 14 (no result: Rad51 HR inh) | Wee1 stab conf inactive
CC(C)CNC(=O)CN(C1CCCCC1)S(=O)(=O)c1ccccc1	Wee1 stabilizer 11 | Wee1 stab conf inactive
Cc1cc(C)c2c(=O)n(CC(=O)N3CCC(Cc4ccccc4)CC3)sc2n1	none (no result: Rad51 HR inh)
Cc1ccc2c3c(c(SCC(=O)Nc4nonc4C)nc2c1)CCCC3	Wee1 stabilizer 13 | Wee1 stab conf inactive
CNCC(O)COc1cccc(OC)c1 (configuration not stated)	Wee1 stabilizer 11 | Wee1 stab conf inactive
O=C(c1ccc(NC(=O)C2(c3ccccc3)CCCC2)cc1)N1CCOCC1	Wee1 stabilizer 27 (no result: Rad51 HR inh) | Wee1 stab conf inactive
COC(=O)c1ccc(NC(=O)CSc2nnc(C(C)NC(=O)c3ccccc3Cl)n2C)cc1 (configuration not stated)	Wee1 stabilizer 22 | Wee1 stab conf inactive
COc1ccc(N2CCN(C(=O)c3cc(=O)[nH]c4ccccc34)CC2)cc1	none
COc1ccc(-c2noc(CNC(=O)CCN3C(=O)[C@H]4CC=CC[C@H]4C3=O)n2)cc1	none (no result: Wee1 stabilizer, RBBP9 inhibitor, Rad51 HR inh)
COc1cccc(NC(=O)C(=O)N/N=C(\C)CC(=O)Nc2ccc(NC(C)=O)cc2)c1	none (no result: Wee1 stabilizer, RBBP9 inhibitor, Rad51 HR inh)
COc1ccccc1CNCC(=O)Nc1ccc(C(F)(F)F)cc1	Wee1 stabilizer 11.9 | Wee1 stab conf inactive
Cc1nc(NC(=O)CSc2nnc(-c3ccc4c(c3)OCO4)o2)c(Cl)cc1Cl	Wee1 stabilizer 11.2 | Wee1 stab conf inactive
COc1cccc(/C=N/NC(=O)c2cc3c(OC)ccc(OC)c3[nH]2)c1O	none (no result: Wee1 stabilizer, RBBP9 inhibitor, Rad51 HR inh)
CC(=O)c1cc(C(=O)N2CCc3c([nH]c4ccccc34)C2CC(C)C)[nH]n1 (configuration not stated)	none
CCOC(=O)N1CCC(NC(=O)CS(=O)Cc2nc(-c3ccccc3C)oc2C)CC1 (configuration not stated)	none (no result: Wee1 stabilizer, RBBP9 inhibitor, Rad51 HR inh)
